Test results reported in ChEMBL document CHEMBL5247575 (J Med Chem, 2018).

system: Acinetobacter baumannii; test: Synergistic antibacterial activity against Acinetobacter baumannii PR440 producing OXA-23/24/40 assessed as cefepime MIC at 4 ug/ml by broth microdilution method; type: functional; details: dose 4 µg/ml

SMILES	MIC [µg/mL]
O=C(NNC(=O)[C@@H]1CC[C@@H]2CN1C(=O)N2OS(=O)(=O)O)[C@@H]1CCNC1	> 16

system: Pseudomonas aeruginosa; test: Synergistic antibacterial activity against Pseudomonas aeruginosa CL232 assessed as meropenem MIC at 8 ug/ml by broth microdilution method; type: functional; details: dose 8 µg/ml

SMILES	MIC [µg/mL]
O=C(NNC(=O)[C@@H]1CC[C@@H]2CN1C(=O)N2OS(=O)(=O)O)[C@@H]1CCNC1	16

system: Klebsiella pneumoniae; test: Synergistic antibacterial activity against Klebsiella pneumoniae 1315/2198 producing KPC-3 assessed as cefepime MIC at 4 ug/ml by broth microdilution method; type: functional; details: dose 4 µg/ml
Procedure, shortened: (§1)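 Broth microdilution per CLSI guidelines, using custom frozen panels. […] Each partner drug was also tested alone. MICs were run in triplicate and the modal value is reported.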

SMILES	MIC [µg/mL]
O=C(NNC(=O)[C@@H]1CC[C@@H]2CN1C(=O)N2OS(=O)(=O)O)[C@@H]1CCNC1	≤ 0.12

system: Acinetobacter baumannii; test: Synergistic antibacterial activity against ADC deleted Acinetobacter baumannii transfected with pWH1266 OXA-23 assessed as cefepime MIC at 4 ug/ml by broth microdilution method; type: functional; details: dose 4 µg/ml

SMILES	MIC [µg/mL]
O=C(NNC(=O)[C@@H]1CC[C@@H]2CN1C(=O)N2OS(=O)(=O)O)[C@@H]1CCNC1	16

system: Klebsiella pneumoniae; test: Synergistic antibacterial activity against Klebsiella pneumoniae 935/1884 producing KPC-3 assessed as meropenem MIC at 4 ug/ml by broth microdilution method; type: functional; details: dose 4 µg/ml

SMILES	MIC [µg/mL]
O=C(NNC(=O)[C@@H]1CC[C@@H]2CN1C(=O)N2OS(=O)(=O)O)[C@@H]1CCNC1	≤ 0.12

system: Klebsiella pneumoniae; test: Synergistic antibacterial activity against Klebsiella pneumoniae 972/1910 producing KPC-3 assessed as cefepime MIC at 8 ug/ml by broth microdilution method; type: functional; details: dose 8 µg/ml

SMILES	MIC [µg/mL]
O=C(NNC(=O)[C@@H]1CC[C@@H]2CN1C(=O)N2OS(=O)(=O)O)[C@@H]1CCNC1	≤ 0.12

system: Acinetobacter baumannii; test: Synergistic antibacterial activity against Acinetobacter baumannii PR381 producing OXA-24/40 assessed as cefepime MIC at 4 ug/ml by broth microdilution method; type: functional; details: dose 4 µg/ml

SMILES	MIC [µg/mL]
O=C(NNC(=O)[C@@H]1CC[C@@H]2CN1C(=O)N2OS(=O)(=O)O)[C@@H]1CCNC1	16

system: Klebsiella pneumoniae; test: Synergistic antibacterial activity against Klebsiella pneumoniae 761/1723 producing KPC-3 assessed as meropenem MIC at 8 ug/ml by broth microdilution method; type: functional; details: dose 8 µg/ml

SMILES	MIC [µg/mL]
O=C(NNC(=O)[C@@H]1CC[C@@H]2CN1C(=O)N2OS(=O)(=O)O)[C@@H]1CCNC1	≤ 0.12

system: Klebsiella pneumoniae; test: Synergistic antibacterial activity against Klebsiella pneumoniae 776/1742 producing KPC-2 assessed as meropenem MIC at 8 ug/ml by broth microdilution method; type: functional; details: dose 8 µg/ml

SMILES	MIC [µg/mL]
O=C(NNC(=O)[C@@H]1CC[C@@H]2CN1C(=O)N2OS(=O)(=O)O)[C@@H]1CCNC1	≤ 0.12

system: Klebsiella pneumoniae; test: Synergistic antibacterial activity against Klebsiella pneumoniae 440/1360 producing KPC-2 assessed as cefepime MIC at 8 ug/ml by broth microdilution method; type: functional; details: dose 8 µg/ml; procedure, shortened: as §1

SMILES	MIC [µg/mL]
O=C(NNC(=O)[C@@H]1CC[C@@H]2CN1C(=O)N2OS(=O)(=O)O)[C@@H]1CCNC1	≤ 0.12

system: Pseudomonas aeruginosa; test: Synergistic antibacterial activity against Pseudomonas aeruginosa 715 assessed as meropenem MIC at 8 ug/ml by broth microdilution method; type: functional; details: dose 8 µg/ml

SMILES	MIC [µg/mL]
O=C(NNC(=O)[C@@H]1CC[C@@H]2CN1C(=O)N2OS(=O)(=O)O)[C@@H]1CCNC1	0.5

system: Escherichia coli; test: Synergistic antibacterial activity against Escherichia coli DH10B transfected with pBC SK (-) PDC-3 assessed as cefepime MIC at 4 ug/ml by broth microdilution method; type: functional; details: dose 4 µg/ml; procedure, shortened: as §1

SMILES	MIC [µg/mL]
O=C(NNC(=O)[C@@H]1CC[C@@H]2CN1C(=O)N2OS(=O)(=O)O)[C@@H]1CCNC1	≤ 0.12

system: Klebsiella pneumoniae; test: Synergistic antibacterial activity against Klebsiella pneumoniae 11978 producing OXA-48 assessed as cefepime MIC at 4 ug/ml by broth microdilution method; type: functional; details: dose 4 µg/ml; procedure, shortened: as §1

SMILES	MIC [µg/mL]
O=C(NNC(=O)[C@@H]1CC[C@@H]2CN1C(=O)N2OS(=O)(=O)O)[C@@H]1CCNC1	≤ 0.12

system: Klebsiella pneumoniae; test: Synergistic antibacterial activity against Klebsiella pneumoniae 761/1723 producing KPC-3 assessed as cefepime MIC at 8 ug/ml by broth microdilution method; type: functional; details: dose 8 µg/ml; procedure, shortened: as §1

SMILES	MIC [µg/mL]
O=C(NNC(=O)[C@@H]1CC[C@@H]2CN1C(=O)N2OS(=O)(=O)O)[C@@H]1CCNC1	≤ 0.12

system: Pseudomonas aeruginosa; test: Synergistic antibacterial activity against Pseudomonas aeruginosa 839 assessed as meropenem MIC at 4 ug/ml by broth microdilution method; type: functional; details: dose 4 µg/ml

SMILES	MIC [µg/mL]
O=C(NNC(=O)[C@@H]1CC[C@@H]2CN1C(=O)N2OS(=O)(=O)O)[C@@H]1CCNC1	≤ 0.12

system: Acinetobacter baumannii; test: Synergistic antibacterial activity against Acinetobacter baumannii PR319 producing OXA-23/24/40 assessed as cefepime MIC at 8 ug/ml by broth microdilution method; type: functional; details: dose 8 µg/ml

SMILES	MIC [µg/mL]
O=C(NNC(=O)[C@@H]1CC[C@@H]2CN1C(=O)N2OS(=O)(=O)O)[C@@H]1CCNC1	> 16

system: Bacteria; test: Inhibition of bacteria ADC-7 assessed as half life using nitrocefin as substrate; details: not given

SMILES	T1/2 [min]
O=C(NNC(=O)[C@@H]1CC[C@@H]2CN1C(=O)N2OS(=O)(=O)O)[C@@H]1CCNC1	13

system: Acinetobacter baumannii; test: Synergistic antibacterial activity against Acinetobacter baumannii PR408 producing OXA-24/40 assessed as cefepime MIC at 8 ug/ml by broth microdilution method; type: functional; details: dose 8 µg/ml

SMILES	MIC [µg/mL]
O=C(NNC(=O)[C@@H]1CC[C@@H]2CN1C(=O)N2OS(=O)(=O)O)[C@@H]1CCNC1	16
